Source: PMC11704051 (Nature Communications, 2025)
Values joined by “and” are separate entries in the source; they are usually repeats but may differ in a detail not shown here. Equal values may be shown once.

Legend:
[1] = system: patients with advanced malignancies; assay: Phase 1 trial: safety and tolerability; format: in vivo, human; settings: for DLT: cycle 1; for Patients with any TRAE / TRAE Anemia / TRAE Blood bilirubin increased/hyperbilirubinemia / TRAE Diarrhea / TRAE Fatigue / TRAE Nausea / TRAE Rash (rash, rash macular, rash maculo-popular) / TRAE Thrombocytopenia /platelet count decrease: n = 40
Summary of the method: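 Monitoring covered AEs graded by NCI-CTCAE v4.03, SAEs, laboratory values, clinical examinations, vital signs, ECOG status, ophthalmology and ECG. DLTs were assessed over cycle 1 (28 days) of oral single-agent dosing (50–400 mg QD, 200 mg BID). Escalation used a two-parameter BLRM with EWOC: reference 650 mg total daily dose, target DLT interval [0.16, 0.33], <25% chance of excessive toxicity, increments ≤100%.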

[2] = system: advanced solid tumors with homozygous deletion of CDKN2A/MTAP and/or loss of MTAP protein; assay: Phase 1 trial: antitumor activity by RECIST v1.1, treatment duration; format: in vivo, human
Summary of the method: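 Adults with advanced solid tumour or lymphoma (homozygous CDKN2A and/or MTAP deletion by local FISH or sequencing, and/or central MTAP IHC with ≤20% positive tumour cells) took test compound orally on an empty stomach. Dosing was 50–400 mg QD or 200 mg BID: a single dose on C0D-3, then daily from C1D1 in 28-day cycles until progression or toxicity. Local investigators scored response by RECIST v1.1 (Lugano for lymphoma).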

[3] = Plasma pharmacokinetics of AG-270/S095033; format: in vivo, human
SAM = assay: Plasma SAM concentration; format: in vivo, human
Summary of the method: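 Plasma SAM was quantified by LC-MS/MS. Baseline blood was drawn twice at screening and before the single oral dose on C0D-3. At steady state (C1D15) sampling was pre-dose and 0.5, 1, 2, 3, 4, 6, 8 and 24 h post-dose, with daily oral dosing at 50–400 mg QD or 200 mg BID. The read-out was percent change from baseline.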

methionine = assay: Plasma methionine concentration; format: in vivo, human; settings: steady state (C1D15)
SDMA residues = assay: SDMA by IHC; format: in vivo, human; settings: NSCLC patient, 50 mg QD
Summary of the method: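 Paired core-needle biopsies (archival or fresh) were taken at screening/baseline and at the end of cycle 1. Tissue was fixed in 10% […] buffered formalin and paraffin-embedded. H&E confirmed tumour content, and SDMA in tumour cells was scored by IHC as an H-score. Paired comparison used a two-sided Wilcoxon matched-pairs test.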

mouse = mouse GLP toxicology study, non-tolerated doses; cited from earlier work
[4] = system: MTAP-deleted cancer cell lines; settings: multiple MTAP-deleted cancer cell lines; cited from earlier work
MTAP-null tumors = settings: cited from earlier work
UGT1A1 = settings: known potential; cited from earlier work
OATP1B1 = settings: known potential; cited from earlier work
[5] = system: MTAP-deleted urothelial cancer and lung cancer; settings: cited from earlier work
[6] = monotherapy expansion, MTAP-deleted urothelial cancer and lung cancer

Compound: COc1ccc(-c2c(Nc3ccccn3)[nH]c3c(C4=CCCCC4)c(-c4ccccc4)nn3c2=O)cc1 [AG-270/S095033]
- Patients with dose-limiting ≥grade 3 / acute liver injury ([1]; 200 mg BID): two patients
- Severity of thrombocytopenia ([1]; 200 mg BID): Higher grade thrombocytopenia
- DLT ([1]; 1 patient at 100 mg QD): Grade 2 hypersensitivity reaction
- DLT ([1]; 1 patient at 150 mg QD): Grade 3 hyperbilirubinemia and Grade 3 maculo-papular rash
- DLT ([1]; 1 patient at 200 mg QD): Grade 3 neutrophil count decreased
- Patients who experienced a TEAE of Grade ≥3 ([1]; 40 patients): 67.5%
- Patients with AEs leading to permanent treatment discontinuation ([1]; 40 patients): 5.0%
- Patients with TRAEs of Grade ≥3 ([1]; 40 patients): 17.5%
- Patients with at least one DLT during cycle 1 ([1]; 40 patients): 10%
- Patients with fatal SAEs (none related to treatment) ([1]; 40 patients): 5.0%
- Patients with serious adverse events (SAEs) regardless of relationship ([1]; 40 patients): 57.5%
- Patients with worst post-baseline ECOG score of 2 ([1]; 40 patients): 20.0%
- Patients with worst post-baseline ECOG score of 3 ([1]; 40 patients): 2.5%
- SAE abdominal pain ([1]; 40 patients): 5.0%
- SAE liver injury ([1]; 40 patients): 5.0%
- SAE pancreatitis ([1]; 40 patients): 5.0%
- SAE sepsis ([1]; 40 patients): 5.0%
- SAE tumor pain ([1]; 40 patients): 5.0%
- TEAE non-serious blurred vision (not related to treatment) ([1]; 40 patients): 5%
- TEAE non-serious supraventricular tachycardia ([1]; 40 patients): 2.5%
- TEAE non-serious tachycardia ([1]; 40 patients): 5%
- TEAE optic disc hemorrhage (not related to treatment) ([1]; 40 patients): 2.5%
- TEAE retinal hemorrhage (not related to treatment) ([1]; 40 patients): 2.5%
- TEAE serious atrial fibrillation ([1]; 40 patients): 2.5%
- TEAE serious electrocardiogram T wave inversion ([1]; 40 patients): 2.5%
- TEAE serious sinus tachycardia ([1]; 40 patients): 2.5%
- TRAE blood bilirubin increase, any grade ([1]; 40 patients): 15%
- TRAE hyperbilirubinemia, any grade ([1]; 40 patients): 12.5%
- TRAE thrombocytopenia, any grade ([1]; 40 patients): 10%
- Patients with any TRAE ([1]; All Grades): 28 n (%) and 28 (70.0) n (%)
- TRAE Anemia ([1]; All Grades): 4 n (%) and 4 (10.0) n (%)
- TRAE Blood bilirubin increased/hyperbilirubinemia ([1]; All Grades): 10 n (%) and 10 (25.0) n (%)
- TRAE Diarrhea ([1]; All Grades): 3 (7.5) n (%)
- TRAE Fatigue ([1]; All Grades): 10 n (%) and 10 (25.0) n (%)
- TRAE Nausea ([1]; All Grades): 3 (7.5) n (%)
- TRAE Rash (rash, rash macular, rash maculo-popular) ([1]; All Grades): 6 (15.0) n (%)
- TRAE Thrombocytopenia /platelet count decrease ([1]; All Grades): 7 (17.5) n (%)
- Patients with any TRAE ([1]; Grade 1): 10 (25.0) n (%)
- TRAE Anemia ([1]; Grade 1): 1 (2.5) n (%)
- TRAE Blood bilirubin increased/hyperbilirubinemia ([1]; Grade 1): 1 (2.5) n (%)
- TRAE Diarrhea ([1]; Grade 1): 2 (5.0) n (%)
- TRAE Fatigue ([1]; Grade 1): 3 (7.5) n (%)
- TRAE Nausea ([1]; Grade 1): 3 (7.5) n (%)
- TRAE Rash (rash, rash macular, rash maculo-popular) ([1]; Grade 1): 3 (7.5) n (%)
- TRAE Thrombocytopenia /platelet count decrease ([1]; Grade 1): 2 (5.0) n (%)
- Patients with any TRAE ([1]; Grade 2): 11 (27.5) n (%)
- TRAE Anemia ([1]; Grade 2): 2 (5.0) n (%)
- TRAE Blood bilirubin increased/hyperbilirubinemia ([1]; Grade 2): 6 (15.0) n (%)
- TRAE Diarrhea ([1]; Grade 2): 1 (2.5) n (%)
- TRAE Fatigue ([1]; Grade 2): 7 (17.5) n (%)
- TRAE Nausea ([1]; Grade 2): 0 n (%)
- TRAE Rash (rash, rash macular, rash maculo-popular) ([1]; Grade 2): 1 (2.5) n (%)
- TRAE Thrombocytopenia /platelet count decrease ([1]; Grade 2): 2 (5.0) n (%)
- Patients with any TRAE ([1]; Grade 3): 6 (15.0) n (%)
- TRAE Anemia ([1]; Grade 3): 1 (2.5) n (%)
- TRAE Blood bilirubin increased/hyperbilirubinemia ([1]; Grade 3): 4 (10.0) n (%)
- TRAE Diarrhea ([1]; Grade 3): 0 n (%)
- TRAE Fatigue ([1]; Grade 3): 0 n (%)
- TRAE Nausea ([1]; Grade 3): 0 n (%)
- TRAE Rash (rash, rash macular, rash maculo-popular) ([1]; Grade 3): 2 (5.0) n (%)
- TRAE Thrombocytopenia /platelet count decrease ([1]; Grade 3): 3 (7.5) n (%)
- Patients with any TRAE ([1]; Grade 4): 1 (2.5) n (%)
- TRAE Anemia ([1]; Grade 4): 0 n (%)
- TRAE Blood bilirubin increased/hyperbilirubinemia ([1]; Grade 4): 0 n (%)
- TRAE Diarrhea ([1]; Grade 4): 0 n (%)
- TRAE Fatigue ([1]; Grade 4): 0 n (%)
- TRAE Nausea ([1]; Grade 4): 0 n (%)
- TRAE Rash (rash, rash macular, rash maculo-popular) ([1]; Grade 4): 0 n (%)
- TRAE Thrombocytopenia /platelet count decrease ([1]; Grade 4): 0 n (%)
- Treatment-related increases in transaminases ([1]; between the 100 mg and 400 mg dose levels): Low grade (Grade 1–2)
- Severity of thrombocytopenia ([1]; doses between 100 and 200 mg QD): largely Grade 1–2
- Effect on ECG parameters ([1]; in vivo): no discernable effect
- Time to resolution of erythematous rashes after stopping treatment ([1]; in vivo): ≤ 1 week
- Patients with PR interval >200 ms ([1]; maximum post-baseline value): 10.0%
- Patients with QRS duration >120 ms ([1]; maximum post-baseline value): 7.5%
- Patients with QT/QTc interval >450 ms ([1]; maximum post-baseline value): 15.0%
- Patients with QT/QTc interval increase from baseline >30 ms ([1]; maximum post-baseline value): 10.0%
- Patients with any TEAE ([1]; n=40): 40 N (%)
- TEAE Blood bilirubin increased ([1]; n=40): 9 N (%)
- TEAE Decreased appetite ([1]; n=40): 8 N (%)
- TEAE Diarrhoea ([1]; n=40): 8 N (%)
- TEAE Dyspnoea ([1]; n=40): 8 N (%)
- TEAE Fatigue ([1]; n=40): 17 N (%)
- TEAE Nausea ([1]; n=40): 13 N (%)
- ≥ Grade 3 TEAE Bilirubin increased ([1]; n=40): 4 N (%)
- Treatment-related clinically significant retinopathy ([1]; ophthalmologic examinations at screening and during treatment): No treatment-related events of clinically significant retinopathy were reported
- Maximum tolerated dose (MTD) ([1]; oral, 28-day cycles): 200 mg QD
- Increases in unconjugated bilirubin ([1]; patients, across doses): Asymptomatic, exposure-dependent and reversible increases in unconjugated bilirubin were observed starting at 100 mg QD
- Patients with SD for 4 months or longer ([2]; 40 patients): 12.5%
- Disease control rate (CR+PR+SD≥16 weeks) ([2]; 40 patients, 95%–CI 7.3, 32.8): 17.5%
- BOR Not evaluable (NE) ([2]; Total (n=40)): 7 n (%)
- BOR Partial response (PR) ([2]; Total (n=40)): 2 n (%)
- Duration of partial response ([2]; patient, sex cord stromal cell cancer, 100 mg QD): 28 months
- Increase of plasma concentrations with dose ([3]; 50 mg to 200 mg): dose-proportional manner from 50 mg to 200 mg
- Exposure relative to dose ([3]; 400 mg QD): less than dose proportional
- Cmax ([3]; human, plasma, oral, Geometric mean Cmax, range across the dosing cohorts, C1D15): 1710 to 13600 ng/mL
- half-life ([3]; human, plasma, oral, Geometric mean accumulation-based (effective) half-life (T½eff), range, C1D15, 50 to 200 mg QD and 200 mg BID): 43 to 99 h
- Tmax ([3]; human, plasma, oral, Median Tmax, range across the dosing cohorts, C1D15): 1 to 6 h
- half-life ([3]; human, plasma, oral, Median terminal half-life (t½), range across the tested doses): 16 to 38 h
- Time at which steady-state was achieved (mean plasma trough concentrations) ([3]; most of the cohorts): ≤ 15 days
- Mean reduction from baseline plasma SAM concentration (SAM; C1D15, 400 mg QD): ~ 54%
- Decrease of plasma SAM concentration from baseline, range across doses (SAM; C1D15, 50–200 mg QD and 200 mg BID): 65–70%
- Change in plasma methionine concentrations (methionine): increases in methionine concentrations in a drug exposure-dependent manner up to 200 mg QD
- SDMA reduction after 1 cycle of treatment (SDMA residues): 39%
- Retinal finding (mouse): non-reversible retinal atrophy at non-tolerated doses
- Effect on cell proliferation [4]: robust decrease in cell proliferation
- Effect on SAM levels (MTAP-null tumors; mice bearing MTAP-null tumors): reduce the levels of SAM in both plasma and tumor tissue
- Effect on tumor growth (MTAP-null tumors; mice bearing MTAP-null tumors): inhibit tumor growth in a dose- and drug exposure-dependent manner
- Reduction in plasma SAM concentration associated with maximum tumor growth inhibition (MTAP-null tumors; preclinical models): 60–80%
- Inhibition of UGT1A1 (UGT1A1): inhibit
- Inhibition of hepatocyte transporter OATP1B1 (OATP1B1): inhibit

Compound: Nc1nc(=O)n(-c2ccccc2Cl)c2nc(C(F)(F)F)ccc12 [IDE397]
- Patients achieving a PR ([5]; Phase 2 expansion, squamous NSCLC and bladder cancer): two out of eight patients
- Disease control rate [5, 6]: ~ 94%
- Overall response rate [5, 6]: ~ 39%
- ctDNA molecular response rate [5, 6]: ~ 81%
